From ChEMBL document CHEMBL1124294, “Nonsteroidal antiandrogens. Synthesis and structure-activity relationships of 3-substituted derivatives of 2-hydroxypropionanilides” (1988) come the findings set out here.

The structures appear in SMILES notation. Activity calls are given as the source filed them. The rule behind the calls is not given here.

The species entered for test [1] is Rattus norvegicus. Kind of test: Agonist activity indicated by a statistically significant increase in ventral prostate gland weight compared, to control animals; NA means no statistically significant increase in ventral prostate weight compared to controls. The test is classed as functional, organism-based. The method, boiled down: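 Male rats castrated at 24 days of age, groups of five. Killed 24 h after the final dose. Seminal vesicles and ventral prostate dissected, cleaned and weighed. Value is ventral prostate weight in mg, compared with castrated vehicle controls for statistical significance.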

Test [2] is filed under the species Rattus norvegicus. The experiment in a line: Effective dose required to inhibit 50 percent of androgen hormone activity in intact rat. The test is classed as functional. The method, boiled down: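 Rats dosed with vehicle 0.5% polysorbate. Killed 24 h after the last dose; seminal vesicles dissected, blotted and weighed. Percent inhibition uses a cumulative castrate control group as the 100% effect. ED50 taken from dose-response curves.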

In test [3] the test system is Rattus norvegicus. The experiment in a line: Percent inhibition of androgen hormone activity in rat at 50 mg/kg. In kind it is functional. The method, boiled down:
(§1)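 Rats dosed with vehicle 0.5% polysorbate. Killed 24 h after the last dose; seminal vesicles dissected, blotted and weighed. […] Percent inhibition uses a cumulative castrate control group as the 100% effect. ED50 taken from dose-response curves.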

For test [4], the system named is Rattus norvegicus. Kind of test: Percent inhibition of androgen hormone in rat at 25 mg/kg. In kind it is functional. The method, boiled down: as §1
The subject of test [5] is Rattus norvegicus. The experiment in a line: Percent inhibition of androgen hormone in rat at 50 mg/kg. In kind it is functional. The method, boiled down: as §1
Test [6] has as its system Rattus norvegicus. Kind of test: Effect of compound on LH level on 14-day dosing in intact rats; No statistically significant difference from control. In kind it is functional, organism-based.
Test [7] has as its system Rattus norvegicus. Kind of test: Effect of compound on testosterone hormone level on 14-day dosing in intact rats at 25 mg/kg. The test is classed as functional.
Test [8] concerns Rattus norvegicus. The experiment in a line: Effect of compound on testosterone hormone level on 14-day dosing in intact rats; No statistically significant difference from controls. The test is classed as functional, organism-based.
Test [9] concerns Rattus norvegicus. Kind of test: Effect of compound on LH level on 14-day dosing in intact rats 25 mg/kg. The test is classed as functional.
Test [10] relates to Rattus norvegicus. The experiment in a line: Effect of compound on testosterone hormone level on 14-day dosing in intact rats. The test is classed as functional.
Test [11] has as its system Rattus norvegicus. The experiment in a line: Effect of compound on LH level on 14-day dosing in intact rats. The test is classed as functional.

As a reminder, the ED50 is the dose at which the effect has come halfway, by size or by number of responders. The low end stands for greater potency, the high end for weaker potency. For the compound `CC(O)(CSc1ccc(F)cc1)C(=O)Nc1ccc(C#N)c(C(F)(F)F)c1` (centres undefined), in test [1], the Weight entry was “Not significant”. In addition, the 50% effect level in [2] (ED50) was put at a dose of 0.5 mg/kg.
As a reminder, the inhibition in vivo is the change of the read-out against control, counted positive when it falls. For `CC(O)(CSc1ccccc1)C(=O)Nc1ccc([N+](=O)[O-])cc1` (centres undefined), the inhibition in vivo at 50 mg/kg in test [3] was 11%.
In test [4], `CC(O)(CSc1ccccc1)C(=O)Nc1ccc(Cl)c(Cl)c1` (centres undefined) came in with an inhibition in vivo at 25 mg/kg of 44%.
On to `CC(O)(CS(=O)(=O)c1ccc(F)cc1)C(=O)Nc1ccc([N+](=O)[O-])c(C(F)(F)F)c1` (centres undefined), for which the 50% effect level in test [2] (ED50) was put at a dose of 0.4 mg/kg.
Turning to `CC(O)(CSc1ccccc1)C(=O)Nc1ccc(Cl)c([N+](=O)[O-])c1` (centres undefined), the Weight result in test [1] is “Not significant”. The inhibition in vivo at 50 mg/kg in [5] worked out at 36%.
`CC(O)(CS(=O)(=O)c1ccc(F)cc1)C(=O)Nc1ccc(C#N)c(C(F)(F)F)c1` (centres undefined) [BICALUTAMIDE]: the LH entry in test [6] is “inactive”. Further, the Weight entry in test [1] was “inactive”. In test [7], this compound displayed a Testosterone of 3.97 ng/mL. In test [2], the median effective dose (ED50) amounted to 0.5 mg/kg. For the same compound, the Testosterone result in [8] is “inactive”. This compound also came in with an LH in test [9] of 1.04 ng/mL.
Turning to `CC(C)C(=O)Nc1ccc([N+](=O)[O-])c(C(F)(F)F)c1` [FLUTAMIDE], the Weight result in test [1] was “inactive”. Also, the Testosterone in test [7] is 7.61 ng/mL; in test [10] it was less than 0.01 ng/mL. The LH in [11] is less than 0.01 ng/mL; in [9] it was 9 ng/mL. The compound also returned an ED50 in test [2] of 2 mg/kg.
